# Assay results gathered from unrelated publications.
# Compare with care: the assays were run in different laboratories.
# Target: Protein-tyrosine kinase 6 (PTK6, Homo sapiens, UniProt Q13882)
Structure (SMILES),assay,conditions,remaining binding [%]
COc1cc(-c2cn(C3CCc4c(F)cccc4N(CC(F)(F)F)C3=O)nn2)ccc1-n1cnc(C)c1 (stereo not drawn),"cell-free assay, competition with immobilised ligand",1 µM,100
O=C(NCC1CCOCC1)c1n[nH]cc1NC(=O)c1c(F)cccc1F,"binding, competition with immobilised ligand",1 µM,100
COc1cnc(Nc2cccc(S(N)(=O)=O)c2)nc1N1CCN(c2ccccc2)CC1,"binding, competition with immobilised ligand",1 µM,100
Nc1c(C(=O)NCc2ccc(C(=O)NCCCC3CCCCC3)cc2)cnn1-c1ccccc1,"cell-free assay, competition with immobilised ligand",0.1 µM,96
N[C@@H]1CCN(c2nccc(-c3cnn4ncccc34)n2)C1,binding,1 µM,100
c1cncc(-c2cccc(Nc3nccc(NC4CCCCC4)n3)c2)c1,"binding, competition with immobilised ligand",10 µM,80
CC1CCCN1c1nccc(-c2cnn3ncccc23)n1 (stereo not drawn),binding,1 µM,89
O=C(c1ccc(Nc2ncc(Cl)c(-c3ccc(Cl)s3)n2)cc1)N1CCC(N2CCCC2)CC1,"binding, competition with immobilised ligand",1 µM,79
COc1ccnn2ncc(-c3ccnc(N(C)C)n3)c12,binding,1 µM,100
CCN1CCN(Cc2ccc(C(=O)Nc3ccc(C)c(Oc4ccc5c(c4)CC(=O)N5)c3)cc2C(F)(F)F)CC1,"binding, competition with immobilised ligand",1 µM,100
O=C(c1ccc(Nc2nccc(-c3cc4ccccc4s3)n2)cc1)N1CCC(N2CCCC2)CC1,"binding, competition with immobilised ligand",1 µM,65
CN(CCCC(F)(F)F)c1nccc(-c2cnn3ncccc23)n1,binding,1 µM,97
CCC(=O)N[C@@H]1CC[C@H](C(=O)N(C)c2ccc(-c3nc4ccccc4o3)cc2)C1,"cell-free assay, competition with immobilised ligand",1 µM,90
C[C@H]1CCN(c2nccc(-c3cnn4ncccc34)n2)C1,binding,1 µM,100
C[C@H](c1ccc(F)cc1)N(Cc1cccc(C(=O)O)c1)C(=O)c1cnc2ccccc2c1,"cell-free assay, competition with immobilised ligand",1 µM,83
FC(F)(F)Oc1cccc(-c2cnc3ccc(-c4ccncc4)nn23)c1,"cell-free assay, competition with immobilised ligand",5 µM,86
O=C(NCCCN1CCOCC1)c1ccc(Nc2ncc(Cl)c(-c3ccc(Cl)s3)n2)cc1,"binding, competition with immobilised ligand",1 µM,100
CCc1ccccc1C(=O)Nc1n[nH]c2c(C)c(F)c(C3C(C#N)=C(C)N(C)C(C)=C3C#N)cc12,"cell-free assay, competition with immobilised ligand",1 µM,100
C[C@@H](c1ccc(-n2cnc3c(N)ncnc32)cc1)N1CCc2nn(C)c(Cc3ccccc3)c2C1=O,"binding, competition with immobilised ligand",0.1 µM,62
Cc1cnn2ncc(-c3ccnc(N(C)C)n3)c2c1,binding,1 µM,100
CN(C)c1ncnc(-c2ccc3nc(Nc4cc(CN5CCN(C(=O)CC(F)(F)F)CC5)ccn4)[nH]c3c2)c1Cl,"cell-free assay, competition with immobilised ligand",1 µM,86
